Data as given in PMC7919418 (Genes & Development, 2021).

Columns and labels:
[1] = test system: GFP reporter in OSCs; assay: Tethering reporter assay, λN-boxB recruitment to nascent RNA; type: cell-based, Drosophila; details: GFP by FACS, 2500 cells per experiment, normalized to control
In short: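 OSCs carrying a GFP reporter were nucleofected with λN-tagged protein plasmids (kit V, program T-029, six Mio. cells per transfection). Fold repression was derived from FACS GFP intensity relative to control, as mean ± SD of three biological replicates. For RNAi combinations, siRNA was given, then siRNA plus tethering plasmid 2 d later, with read-out 5 d after siRNA and 3 d after plasmid. Fusion expression was checked by western blot (Atp5a loading control).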

[2] = test system: GFP-Ctp; assay: Coimmunoprecipitation with Ctp; type: binding, Drosophila; details: western blot, Panx: S2 cells, GFP-Ctp and FLAG-Panx
In short: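 Lysates from S2 cells transfected with FLAG-Panx variant plasmids and GFP-Ctp were immunoprecipitated via GFP-Ctp. Input, unbound and immunoprecipitate fractions were analysed by western blot, with immunoprecipitate lanes loaded at 4× relative amount.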

[3] = test system: GFP reporter in OSCs; details: tethering to nascent RNA; ref Batki et al. 2019; cited from earlier work

B1: Ctp: dynein light chain protein Cut up, Drosophila ortholog of LC8; λN fusion in tethering assay (protein)
chain: MSDRKAVIKNADMSEEMQQDAVDCATQALEKYNIEKDIAAYIKKEFDKKYNPTWHCIVGRNFGSYVTHETRHFIYFYLGQVAILLFKSG
cotranscriptional silencing (λN tethering) [1]: similarly strong repression

B2: C-terminal portion of Panx (amino acids 447–541): Panx fragment including the two predicted Ctp binding sites (protein, UniProt Q9W2H9 447-541, looked up, fragment)
chain: PTEEQETATLYKNAATQTERRTATRDAGTQVRLESKLNGAFWQNPHFDPMNLTQHQSNVMLALQEIYQTLPSATMAVKLSRALAPALAIIKGRQP
interaction with Ctp (co-IP) [2]: interacted with Ctp

B3: Panx: Panoramix, SFiNX subunit (protein)
chain: MEAPMKLEVKVENYVECGINEDEATPLREGTGETPPHAFACGVPMSGSGWCSDPEDGNLVHHSATPTSDEHLQPSLDTIEPKMEPKIKEDADNAMLDSLLADPFENNSPATLQTPADVKPNAMLDSVEQGSRSCELLPSEFSKRENLDDMDLFSLKAAKTLVPDEQQSFPQNDTPIDDPEAADLIAQKREILKMLEMTAENRKVKHKKKKHKKERSHRSNKHQEESRKRNHSNSSSDEGADDKNQFDCDYRGHKKYKNRRGSASSQNESSKERKLRDTELDYVPVRPDEHFIRPIKFSNLIERRPPQVEFNTVNLSKADKRSLAVARAELVLEQIQQKANKEEPPEFHMVDTICKLPVNESFRNQDCFENPSPICNNMNVVYKFNSTPGTRIDLSKWGLETVPEATKRLLRLLGIDVARLKELQSTVKPSQRILKLKKEQLEQGLAPTEEQETATLYKNAATQTERRTATRDAGTQVRLESKLNGAFWQNPHFDPMNLTQHQSNVMLALQEIYQTLPSATMAVKLSRALAPALAIIKGRQP
fold reporter silencing (λN tethering) [3]: ~20 fold
